Measurements reported in ChEMBL document CHEMBL4382192, “Discovery of a potent dual ALK and EGFR T790M inhibitor” (Eur J Med Chem, 2017).

Tests used:
[1] = test system: Tyrosine-protein kinase ABL1 (Homo sapiens), P00519 [H396P]; assay: Binding affinity to human non-phosphorylated ABL1 H396P mutant (S229 to K512 residues) expressed in mammalian expression system assessed as residual binding level at 1 uM by Kinomescan method relative to control
In short: (§1)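 Kinome-wide selectivity panel run by the KINOMEscan method, with the test compound at a single concentration of 1 μM. Wild-type and mutant kinases were profiled in the same screen.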

[2] = target: Cyclin-dependent kinase 13 (Homo sapiens) (UniProt Q14004); assay: Binding affinity to wild-type human partial length CDC2L5 (H675 to S1054 residues) expressed in mammalian expression system assessed as residual binding level at 1 uM by Kinomescan method relative to control
[3] = target: Tyrosine-protein kinase JAK3 (Homo sapiens) (UniProt P52333); assay: Binding affinity to wild-type human partial length JAK3 JH1 catalytic domain (I781 to S1124 residues) expressed in mammalian expression system assessed as residual binding level at 1 uM by Kinomescan method relative to control
Sequence of Tyrosine-protein kinase JAK3 (Homo sapiens) (P52333 whole entry, the tested form may be a part): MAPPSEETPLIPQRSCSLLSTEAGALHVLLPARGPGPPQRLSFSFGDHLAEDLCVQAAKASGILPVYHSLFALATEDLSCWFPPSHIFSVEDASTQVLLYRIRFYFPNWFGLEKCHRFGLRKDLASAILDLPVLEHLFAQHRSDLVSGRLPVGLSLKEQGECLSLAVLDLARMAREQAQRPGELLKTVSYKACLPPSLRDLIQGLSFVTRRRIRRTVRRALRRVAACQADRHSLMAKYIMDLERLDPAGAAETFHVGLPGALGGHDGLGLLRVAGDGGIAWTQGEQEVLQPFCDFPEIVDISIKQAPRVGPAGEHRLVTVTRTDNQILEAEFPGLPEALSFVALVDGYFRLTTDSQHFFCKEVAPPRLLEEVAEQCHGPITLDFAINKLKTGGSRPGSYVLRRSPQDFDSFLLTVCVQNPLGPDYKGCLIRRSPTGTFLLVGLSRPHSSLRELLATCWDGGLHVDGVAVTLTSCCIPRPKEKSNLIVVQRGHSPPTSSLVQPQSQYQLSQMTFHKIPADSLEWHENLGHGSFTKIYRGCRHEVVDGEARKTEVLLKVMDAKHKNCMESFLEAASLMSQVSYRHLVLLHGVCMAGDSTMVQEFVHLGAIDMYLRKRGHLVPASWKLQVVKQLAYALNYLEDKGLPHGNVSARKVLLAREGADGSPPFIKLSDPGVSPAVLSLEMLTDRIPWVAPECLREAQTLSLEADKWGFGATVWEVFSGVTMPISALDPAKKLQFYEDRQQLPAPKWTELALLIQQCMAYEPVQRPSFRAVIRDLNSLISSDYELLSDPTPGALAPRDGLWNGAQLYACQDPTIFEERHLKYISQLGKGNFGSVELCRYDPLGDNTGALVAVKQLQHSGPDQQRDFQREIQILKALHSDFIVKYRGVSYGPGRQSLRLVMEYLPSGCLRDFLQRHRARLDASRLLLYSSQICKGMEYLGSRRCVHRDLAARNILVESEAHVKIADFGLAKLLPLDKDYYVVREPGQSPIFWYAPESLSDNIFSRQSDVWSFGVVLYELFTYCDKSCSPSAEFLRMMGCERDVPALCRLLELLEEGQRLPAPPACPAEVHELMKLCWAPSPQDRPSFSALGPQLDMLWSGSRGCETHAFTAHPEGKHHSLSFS

[4] = target: Receptor-type tyrosine-protein kinase FLT3 (Homo sapiens) (UniProt P36888); assay: Binding affinity to wild-type human partial length FLT3 (V592 to Y969 residues) expressed in bacterial expression system assessed as residual binding level at 1 uM by Kinomescan method relative to control
Sequence of Receptor-type tyrosine-protein kinase FLT3 (Homo sapiens) (P36888 whole entry, the tested form may be a part): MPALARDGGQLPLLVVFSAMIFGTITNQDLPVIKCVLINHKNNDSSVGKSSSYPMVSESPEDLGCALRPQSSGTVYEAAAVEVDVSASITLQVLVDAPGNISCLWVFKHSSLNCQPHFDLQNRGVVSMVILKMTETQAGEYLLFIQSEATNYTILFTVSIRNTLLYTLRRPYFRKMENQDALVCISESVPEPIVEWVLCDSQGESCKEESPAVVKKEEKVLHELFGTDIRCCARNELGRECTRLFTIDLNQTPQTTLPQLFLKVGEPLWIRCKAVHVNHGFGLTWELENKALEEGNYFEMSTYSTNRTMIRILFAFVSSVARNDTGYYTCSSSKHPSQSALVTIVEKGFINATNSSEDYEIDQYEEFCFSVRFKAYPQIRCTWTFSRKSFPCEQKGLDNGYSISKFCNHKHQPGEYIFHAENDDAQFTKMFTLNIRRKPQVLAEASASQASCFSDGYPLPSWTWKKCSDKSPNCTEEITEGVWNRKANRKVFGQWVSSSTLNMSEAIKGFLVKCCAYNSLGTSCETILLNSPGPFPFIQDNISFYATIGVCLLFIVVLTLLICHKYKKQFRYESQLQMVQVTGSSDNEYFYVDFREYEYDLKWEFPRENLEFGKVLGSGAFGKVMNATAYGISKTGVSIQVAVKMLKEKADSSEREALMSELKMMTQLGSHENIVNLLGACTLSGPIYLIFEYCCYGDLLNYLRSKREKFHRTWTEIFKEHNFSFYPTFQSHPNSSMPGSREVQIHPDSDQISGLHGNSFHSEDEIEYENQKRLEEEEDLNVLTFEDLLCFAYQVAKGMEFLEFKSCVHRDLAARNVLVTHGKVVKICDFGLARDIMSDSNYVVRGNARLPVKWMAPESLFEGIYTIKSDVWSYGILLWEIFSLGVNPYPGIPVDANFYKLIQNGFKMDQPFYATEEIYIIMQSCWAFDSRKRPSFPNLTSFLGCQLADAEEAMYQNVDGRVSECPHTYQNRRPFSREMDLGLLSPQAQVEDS

[5] = target: MAP kinase-interacting serine/threonine-protein kinase 1 (Homo sapiens) (UniProt Q9BUB5); assay: Binding affinity to wild-type human full length MKNK1 (M1 to L424 residues) expressed in mammalian expression system assessed as residual binding level at 1 uM by Kinomescan method relative to control
In short: (§2)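 Single-point kinome-wide KINOMEscan binding panel, test compound at 1 μM, run by the provider's standard protocol.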

[6] = target: Protein kinase C eta type (Homo sapiens) (UniProt P24723); assay: Binding affinity to wild-type human partial length PRKCH (S324 to P683 residues) expressed in bacterial expression system assessed as residual binding level at 1 uM by Kinomescan method relative to control
[7] = test system: Receptor-type tyrosine-protein kinase FLT3 (Homo sapiens), P36888 [UNDEFINED MUTATION]; assay: Binding affinity to human partial length FLT3 ITD mutant expressed in bacterial expression system assessed as residual binding level at 1 uM by Kinomescan method relative to control; in short: as §1
Sequence of Receptor-type tyrosine-protein kinase FLT3 (Homo sapiens), P36888 [UNDEFINED MUTATION] (P36888 whole entry, looked up, change not shown, the tested form may be a part): as the sequence (P36888 whole entry, the tested form may be a part) above

[8] = target: Cyclin-dependent kinase 5 (Homo sapiens) (UniProt Q00535); assay: Binding affinity to wild-type human full length CDK5 (M1 to P292 residues) expressed in bacterial expression system assessed as residual binding level at 1 uM by Kinomescan method relative to control
[9] = target: Tyrosine-protein kinase Yes (Homo sapiens) (UniProt P07947); assay: Binding affinity to wild-type human partial length YES (T257 to L543 residues) expressed in bacterial expression system assessed as residual binding level at 1 uM by Kinomescan method relative to control
Sequence of Tyrosine-protein kinase Yes (Homo sapiens) (P07947 2-543 limits assumed): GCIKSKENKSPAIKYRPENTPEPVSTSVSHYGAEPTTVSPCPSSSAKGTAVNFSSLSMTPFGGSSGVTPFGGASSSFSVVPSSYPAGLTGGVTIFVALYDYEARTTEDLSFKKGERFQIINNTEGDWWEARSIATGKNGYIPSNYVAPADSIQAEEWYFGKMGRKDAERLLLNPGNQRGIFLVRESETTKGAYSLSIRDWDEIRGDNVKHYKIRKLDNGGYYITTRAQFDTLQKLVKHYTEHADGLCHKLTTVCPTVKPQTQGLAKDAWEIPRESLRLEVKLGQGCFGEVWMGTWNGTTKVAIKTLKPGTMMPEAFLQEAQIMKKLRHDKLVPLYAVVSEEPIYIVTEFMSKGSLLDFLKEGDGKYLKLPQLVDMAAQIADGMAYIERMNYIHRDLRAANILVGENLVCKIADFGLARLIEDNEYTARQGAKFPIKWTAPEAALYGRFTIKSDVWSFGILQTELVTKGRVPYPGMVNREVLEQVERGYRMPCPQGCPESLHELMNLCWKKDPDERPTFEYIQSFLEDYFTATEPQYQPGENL

[10] = Clearance in mouse at 2 mg/kg, iv; format: ADME, organism-based; details: in vivo
[11] = target: NUAK family SNF1-like kinase 1 (Homo sapiens) (UniProt O60285); assay: Binding affinity to wild-type human partial length ARK5 (E25 to I332 residues) expressed in bacterial expression system assessed as residual binding level at 1 uM by Kinomescan method relative to control
[12] = target: Serine/threonine-protein kinase WNK3 (Homo sapiens) (UniProt Q9BYP7); assay: Binding affinity to wild-type human partial length WNK3 (M1 to D434 residues) expressed in mammalian expression system assessed as residual binding level at 1 uM by Kinomescan method relative to control
[13] = target: Serine/threonine-protein kinase 32A (Homo sapiens) (UniProt Q8WU08); assay: Binding affinity to wild-type human full length YANK1 (M1 to L396 residues) expressed in mammalian expression system assessed as residual binding level at 1 uM by Kinomescan method relative to control
[14] = target: Cyclin-dependent kinase 11A (Homo sapiens) (UniProt Q9UQ88); assay: Binding affinity to wild-type human partial length CDC2L2 (D391 to K730 residues) expressed in bacterial expression system assessed as residual binding level at 1 uM by Kinomescan method relative to control
Sequence of Cyclin-dependent kinase 11A (Homo sapiens) (Q9UQ88 whole entry, the tested form may be a part): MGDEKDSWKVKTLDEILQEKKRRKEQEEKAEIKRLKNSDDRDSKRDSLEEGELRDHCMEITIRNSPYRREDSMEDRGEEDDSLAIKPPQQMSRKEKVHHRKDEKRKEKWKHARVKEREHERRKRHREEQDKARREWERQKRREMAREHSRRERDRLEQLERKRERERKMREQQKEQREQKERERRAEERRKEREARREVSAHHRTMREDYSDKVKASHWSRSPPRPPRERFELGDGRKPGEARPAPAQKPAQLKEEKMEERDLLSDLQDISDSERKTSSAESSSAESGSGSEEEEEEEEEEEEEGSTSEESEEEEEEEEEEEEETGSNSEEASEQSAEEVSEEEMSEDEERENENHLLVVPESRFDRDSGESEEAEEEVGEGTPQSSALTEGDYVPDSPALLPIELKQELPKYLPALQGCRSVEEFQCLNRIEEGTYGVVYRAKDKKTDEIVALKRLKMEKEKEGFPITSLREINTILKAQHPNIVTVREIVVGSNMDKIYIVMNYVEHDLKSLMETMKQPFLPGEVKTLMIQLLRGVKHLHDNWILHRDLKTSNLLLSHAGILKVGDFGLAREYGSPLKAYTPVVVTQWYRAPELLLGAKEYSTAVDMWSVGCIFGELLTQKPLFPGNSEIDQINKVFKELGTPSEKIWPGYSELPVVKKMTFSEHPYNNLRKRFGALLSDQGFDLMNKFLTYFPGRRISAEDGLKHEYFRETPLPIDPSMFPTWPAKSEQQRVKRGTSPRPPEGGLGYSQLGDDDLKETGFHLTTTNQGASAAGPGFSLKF

[15] = target: Serine/threonine-protein kinase NLK (Homo sapiens) (UniProt Q9UBE8); assay: Binding affinity to wild-type human full length NLK (M13 to E527 residues) expressed in bacterial expression system assessed as residual binding level at 1 uM by Kinomescan method relative to control; in short: as §2
[16] = target: Tyrosine-protein kinase ABL1 (Homo sapiens) (UniProt P00519); assay: Binding affinity to wild-type human phosphorylated ABL1 (S229 to K512 residues) expressed in mammalian expression system assessed as residual binding level at 1 uM by Kinomescan method relative to control
[17] = target: Mitogen-activated protein kinase 4 (Homo sapiens) (UniProt P31152); assay: Binding affinity to wild-type human partial length ERK4 (M1 to L365 residues) expressed in bacterial expression system assessed as residual binding level at 1 uM by Kinomescan method relative to control
[18] = target: Mitogen-activated protein kinase kinase kinase kinase 5 (Homo sapiens) (UniProt Q9Y4K4); assay: Binding affinity to wild-type human partial length MAP4K5 (M1 to P297 residues) expressed in bacterial expression system assessed as residual binding level at 1 uM by Kinomescan method relative to control
[19] = target: Leukocyte tyrosine kinase receptor (Homo sapiens) (UniProt P29376); assay: Binding affinity to wild-type human partial length LTK (P422 to S744 residues) expressed in bacterial expression system assessed as residual binding level at 1 uM by Kinomescan method relative to control
[20] = target: Myosin-IIIb (Homo sapiens) (UniProt Q8WXR4); assay: Binding affinity to wild-type human partial length MYO3B (M1 to D357 residues) expressed in bacterial expression system assessed as residual binding level at 1 uM by Kinomescan method relative to control
[21] = target: Serine/threonine-protein kinase BRSK1 (Homo sapiens) (UniProt Q8TDC3); assay: Binding affinity to wild-type human partial length BRSK1 (M1 to E754 residues) expressed in bacterial expression system assessed as residual binding level at 1 uM by Kinomescan method relative to control
Sequence of Serine/threonine-protein kinase BRSK1 (Homo sapiens) (Q8TDC3 whole entry, the tested form may be a part): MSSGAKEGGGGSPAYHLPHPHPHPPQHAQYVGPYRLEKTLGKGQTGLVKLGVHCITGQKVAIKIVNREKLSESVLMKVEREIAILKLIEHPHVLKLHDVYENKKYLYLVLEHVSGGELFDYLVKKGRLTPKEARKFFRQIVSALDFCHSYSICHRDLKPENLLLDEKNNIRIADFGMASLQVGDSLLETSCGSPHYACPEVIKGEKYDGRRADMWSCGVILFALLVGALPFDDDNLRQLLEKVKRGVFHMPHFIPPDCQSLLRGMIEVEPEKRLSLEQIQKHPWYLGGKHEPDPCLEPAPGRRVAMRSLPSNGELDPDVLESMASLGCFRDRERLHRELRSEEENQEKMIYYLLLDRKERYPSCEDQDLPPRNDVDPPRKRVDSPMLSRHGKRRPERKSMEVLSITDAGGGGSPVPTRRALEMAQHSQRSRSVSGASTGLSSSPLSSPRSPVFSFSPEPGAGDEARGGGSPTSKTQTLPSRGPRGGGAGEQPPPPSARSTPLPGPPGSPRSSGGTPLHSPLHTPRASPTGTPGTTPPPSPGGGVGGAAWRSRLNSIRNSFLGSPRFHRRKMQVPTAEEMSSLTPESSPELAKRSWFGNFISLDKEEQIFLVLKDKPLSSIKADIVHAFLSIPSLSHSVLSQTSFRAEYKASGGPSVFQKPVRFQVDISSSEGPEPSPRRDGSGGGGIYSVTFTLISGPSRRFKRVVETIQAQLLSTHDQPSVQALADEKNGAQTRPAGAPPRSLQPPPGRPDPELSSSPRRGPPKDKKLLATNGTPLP

[22] = test system: Tyrosine-protein kinase ABL1 (Homo sapiens), P00519 [T315I]; assay: Binding affinity to human phosphorylated ABL1 T315I mutant (S229 to K512 residues) expressed in mammalian expression system assessed as residual binding level at 1 uM by Kinomescan method relative to control; in short: as §1
[23] = target: Phosphatidylinositol 4-phosphate 5-kinase type-1 gamma (Homo sapiens) (UniProt O60331); assay: Binding affinity to wild-type human partial length PIP5K1C (M1 to T668 residues) expressed in mammalian expression system assessed as residual binding level at 1 uM by Kinomescan method relative to control
Sequence of Phosphatidylinositol 4-phosphate 5-kinase type-1 gamma (Homo sapiens) (O60331 whole entry, the tested form may be a part): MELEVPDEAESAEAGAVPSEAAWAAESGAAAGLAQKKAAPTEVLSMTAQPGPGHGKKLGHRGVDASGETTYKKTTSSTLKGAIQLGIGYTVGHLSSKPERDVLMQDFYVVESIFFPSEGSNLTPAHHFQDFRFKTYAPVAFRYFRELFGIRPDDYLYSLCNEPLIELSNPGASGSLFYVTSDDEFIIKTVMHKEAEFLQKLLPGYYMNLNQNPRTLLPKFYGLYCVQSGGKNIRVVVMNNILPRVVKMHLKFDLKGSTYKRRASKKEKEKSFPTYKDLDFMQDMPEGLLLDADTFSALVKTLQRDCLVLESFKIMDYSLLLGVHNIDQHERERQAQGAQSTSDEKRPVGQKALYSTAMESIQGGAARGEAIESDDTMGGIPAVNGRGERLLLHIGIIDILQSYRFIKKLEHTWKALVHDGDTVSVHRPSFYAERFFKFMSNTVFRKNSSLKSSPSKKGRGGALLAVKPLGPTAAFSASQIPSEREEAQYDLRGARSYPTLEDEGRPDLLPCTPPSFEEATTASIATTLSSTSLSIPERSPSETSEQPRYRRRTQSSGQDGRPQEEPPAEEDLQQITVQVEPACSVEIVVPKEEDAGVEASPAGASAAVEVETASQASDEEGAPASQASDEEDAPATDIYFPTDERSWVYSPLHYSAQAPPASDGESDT

[24] = target: Calcium/calmodulin-dependent protein kinase type 1 (Homo sapiens) (UniProt Q14012); assay: Binding affinity to wild-type human full length CAMK1 (M1 to L370 residues) expressed in bacterial expression system assessed as residual binding level at 1 uM by Kinomescan method relative to control

SMILES: C=CC(=O)Nc1cc(Nc2ncc(Cl)c(Nc3ccccc3S(=O)(=O)C(C)C)n2)c(OC)cc1N(C)CCN(C)C
- Activity [1]: 2.3%
- Activity [2]: 91%
- Activity [3]: 0%
- Activity [4]: 3.1%
- Activity [5]: 90%
- Activity [6]: 100%
- Activity [7]: 7.6%
- Activity [8]: 85%
- Activity [9]: 17%
- clearance [10]: 29 mL/min/kg
- Activity [11]: 8.1%
- Activity [12]: 100%
- Activity [13]: 2.3%
- Activity [14]: 78%
- Activity [15]: 55%
- Activity [16]: 7.5%
- Activity [17]: 82%
- Activity [18]: 66%
- Activity [19]: 0%
- Activity [20]: 1.8%
- Activity [21]: 49%
- Activity [22]: 0.35%
- Activity [23]: 98%
- Activity [24]: 40%
